Assay results: ChEMBL document CHEMBL3588757, “Structure-based design, synthesis and biological testing of piperazine-linked bis-epipodophyllotoxin etoposide analogs” (Bioorg Med Chem, 2015)
Active and inactive are the calls of the source. The rule behind the calls is not given here.

How the values were obtained:
[1] = target: DNA topoisomerase 2-alpha (Homo sapiens) (UniProt P11388); test: Inhibition of full-length human recombinant topoisomerase 2-alpha mediated relaxation and cleavage of supercoiled pBR322 plasmid DNA to linear DNA by ethidium bromide staining based gel electrophoresis assay
Chain of DNA topoisomerase 2-alpha (Homo sapiens) (P11388 whole entry): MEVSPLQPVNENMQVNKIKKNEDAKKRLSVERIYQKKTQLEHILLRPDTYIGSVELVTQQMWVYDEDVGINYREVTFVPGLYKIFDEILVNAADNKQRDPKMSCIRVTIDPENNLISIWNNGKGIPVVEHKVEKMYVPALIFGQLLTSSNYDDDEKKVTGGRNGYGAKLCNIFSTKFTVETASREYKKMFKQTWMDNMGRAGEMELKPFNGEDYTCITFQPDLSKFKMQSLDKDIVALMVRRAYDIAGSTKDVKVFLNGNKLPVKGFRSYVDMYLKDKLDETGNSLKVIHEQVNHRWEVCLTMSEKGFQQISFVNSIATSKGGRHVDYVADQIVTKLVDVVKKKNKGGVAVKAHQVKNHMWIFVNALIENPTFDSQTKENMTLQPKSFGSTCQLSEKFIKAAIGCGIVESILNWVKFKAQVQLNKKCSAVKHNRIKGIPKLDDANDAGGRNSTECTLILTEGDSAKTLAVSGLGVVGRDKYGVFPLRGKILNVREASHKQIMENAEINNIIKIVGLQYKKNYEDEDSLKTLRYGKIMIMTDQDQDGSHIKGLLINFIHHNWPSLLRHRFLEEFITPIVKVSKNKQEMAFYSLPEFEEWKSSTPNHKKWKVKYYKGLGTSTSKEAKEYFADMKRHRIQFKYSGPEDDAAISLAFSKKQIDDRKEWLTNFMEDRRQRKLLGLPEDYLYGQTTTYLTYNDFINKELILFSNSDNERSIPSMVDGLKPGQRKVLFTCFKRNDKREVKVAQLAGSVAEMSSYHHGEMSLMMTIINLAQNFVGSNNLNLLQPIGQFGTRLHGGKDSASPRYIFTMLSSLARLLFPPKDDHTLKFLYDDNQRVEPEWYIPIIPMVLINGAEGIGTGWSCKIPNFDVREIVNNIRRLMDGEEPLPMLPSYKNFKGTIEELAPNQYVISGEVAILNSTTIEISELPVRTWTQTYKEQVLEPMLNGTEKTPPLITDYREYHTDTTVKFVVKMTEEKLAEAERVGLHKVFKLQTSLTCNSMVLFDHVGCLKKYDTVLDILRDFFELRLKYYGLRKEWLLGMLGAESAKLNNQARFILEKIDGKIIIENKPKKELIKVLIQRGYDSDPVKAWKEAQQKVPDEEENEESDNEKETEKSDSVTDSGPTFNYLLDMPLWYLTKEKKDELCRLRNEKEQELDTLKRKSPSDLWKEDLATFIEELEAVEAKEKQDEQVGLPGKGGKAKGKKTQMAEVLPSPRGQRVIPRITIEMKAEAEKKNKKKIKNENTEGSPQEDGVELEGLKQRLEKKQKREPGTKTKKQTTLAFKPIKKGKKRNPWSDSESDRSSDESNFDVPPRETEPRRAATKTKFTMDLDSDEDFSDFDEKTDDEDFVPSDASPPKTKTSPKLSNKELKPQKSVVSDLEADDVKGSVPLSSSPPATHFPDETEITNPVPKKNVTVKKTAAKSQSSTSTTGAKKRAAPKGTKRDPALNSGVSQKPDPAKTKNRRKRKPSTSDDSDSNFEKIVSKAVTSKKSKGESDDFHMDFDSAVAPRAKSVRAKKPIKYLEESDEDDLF
How it was run: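 Recombinant full-length human topoisomerase IIα with supercoiled pBR322 DNA at 37 °C. Components mixed on ice before drug addition. Complexes trapped with SDS; products run on ethidium bromide gels. Linear DNA identified against a HindIII-linearized marker; repeated on three days.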

[2] = target: DNA topoisomerase 2-alpha (Homo sapiens) (UniProt P11388); test: Inhibition of full-length human recombinant topoisomerase 2-alpha-mediated decatenation activity of kDNA at >10 uM by ethidium bromide based gel-assay
[3] = Cytotoxicity against etoposide-resistant human K/VP.5 cells assessed as cell growth inhibition after 72 hrs by MTS assay; format: functional, cell-based; details: K/VP.5, 72 h
How it was run: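 K/VP.5 cells are a K562-derived subline, 26-fold etoposide-resistant, with decreased topoisomerase IIα mRNA and protein. Cells were grown in suspension in αMEM with 10% fetal calf serum. Drugs were given from DMSO stocks, with final DMSO typically 0.4% or less. Read-out was MTS absorbance after 72 h. Typically nine concentrations were run in duplicate on two days. IC50 came from a four-parameter logistic fit.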

[4] = test system: K562; test: Cytotoxicity against human K562 cells assessed as cell growth inhibition after 72 hrs by MTS assay; format: functional, cell-based; details: K562, 72 h
[5] = test system: K562; test: Relative resistance, ratio of IC50 for etoposide-resistant human K/VP.5 cells to IC50 for human K562 cells; format: functional
[6] = test system: K562; test: Induction of DNA double strand breaks in human K562 cells assessed as increase in gamma-H2AX level at 25 uM after 4 hrs by chemiluminescence analysis; format: functional, cell-based
How it was run: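 K562 cells (3.4 × 10^5/mL) exposed 4 h at 37 °C to 25 µM drug or DMSO. Lysed in Tris pH 6.7/SDS buffer; 50 µg protein on 14% SDS-PAGE, PVDF blot. Rabbit anti-γH2AX (1:1000, overnight), GAPDH loading control, HRP secondary. Chemiluminescence imaged by CCD.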

[7] = target: DNA topoisomerase 2-alpha (Homo sapiens) (UniProt P11388); test: Inhibition of full-length human recombinant topoisomerase 2-alpha-mediated decatenation activity of kDNA by ethidium bromide based gel-assay
[8] = target: DNA topoisomerase 2-alpha (Homo sapiens) (UniProt P11388); test: Inhibition of full-length human recombinant topoisomerase 2-alpha assessed as conversion of […] DNA at 100 uM by ethidium bromide based gel-assay
[9] = test system: K562; test: Induction of apoptosis in human K562 cells assessed as increase in proportion of apoptotic and apoptotic/necrotic cells at 10 uM after 24 to 48 hrs by annexin V-FITC/propidium iodide staining based two-color fluorescence flow cytometry; format: functional, cell-based
[10] = test system: K562; test: Induction of apoptosis in human K562 cells assessed as decrease in proportion of viable cells at 10 uM after 24 to 48 hrs by annexin V-FITC/propidium iodide staining based two-color fluorescence flow cytometry; format: functional, cell-based
[11] = test system: CHO; test: Induction of apoptosis in CHO cells assessed as increase in sub-G0/G1 cell population at 10 uM after 49 hrs by propidium iodide staining based flow cytometry (Rvb <2%); format: functional, Cricetulus griseus
[12] = test system: CHO; test: Induction of cell cycle arrest in CHO cells assessed as accumulation at G2/M phase at 10 uM after 21 hrs by propidium iodide staining based flow cytometry; format: functional; details: Cricetulus griseus
[13] = test system: K562; test: Induction of apoptosis in human K562 cells assessed as increase in caspase 3/7 activity at 1 uM by luminescence analysis; format: functional, cell-based; details: TDE = time-dependent effect
How it was run: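 K562 cells at 2 × 10^5 cells/mL treated with vehicle or 1 µM compound for 24 or 48 h. Lysates assayed with a luminogenic DEVD-aminoluciferin caspase-3/7 substrate and read by luminescence. Four wells (eight for control); unpaired t-test vs control; repeated on two days.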

[14] = test system: K562; test: Induction of apoptosis in human K562 cells assessed as decrease in proportion of viable cells at 1 uM after 24 to 48 hrs by annexin V-FITC/propidium iodide staining based two-color fluorescence flow cytometry; format: functional, cell-based
How it was run: (§1)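 K562 cells (1 × 10^6/mL), untreated or given 1 µM compound (10 µM etoposide control) at 37 °C for 24 h or 48 h. Annexin V-FITC plus propidium iodide two-colour flow cytometry. Cells are scored as viable, apoptotic-only (annexin+/PI−), apoptotic/necrotic (annexin+/PI+) or necrotic.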

[15] = test system: CHO; test: Induction of apoptosis in CHO cells assessed as increase in sub-G0/G1 cell population at 1 uM after 49 hrs by propidium iodide staining based flow cytometry; format: functional; details: Cricetulus griseus
How it was run: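 CHO cells grown to confluence in α-MEM/10% FCS, serum-starved 48 h (0% FCS), then seeded at 2 × 10^5 cells/mL and repleted with 10% FCS. Continuously treated from repletion with 1 µM compound (10 µM etoposide, DMSO control) for various times. Propidium iodide DNA staining, flow cytometric phase distribution including sub-G0/G1.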

[16] = test system: CHO; test: Induction of cell cycle arrest in CHO cells assessed as accumulation at G2/M phase at 1 uM by propidium iodide staining based flow cytometry; format: functional; details: Cricetulus griseus
[17] = test system: K562; test: Induction of apoptosis in human K562 cells assessed as increase in proportion of apoptotic and apoptotic/necrotic cells at 1 uM after 24 to 48 hrs by annexin V-FITC/propidium iodide staining based two-color fluorescence flow cytometry; format: functional, cell-based; how it was run: as §1

Row | Structure (SMILES) | Effect on topoisomerase 2-alpha DNA cleavage (qualitative) [1] | Inhibition of decatenation activity (qualitative) [2] | IC50 [3] | IC50 [4] | Ratio IC50 [5] | Activity [6] | inhibition [7] | Inhibition (qualitative activity call) [8] | Activity [9] | Activity [10] | Activity [11] | Activity [12] | Activity [13] | Activity [14] | Activity [15] | Activity [16] | Activity [17]
1 | COc1cc([C@@H]2c3cc4c(cc3[C@@H](NC(=O)CN3CCN(CCCCCCCCN5CCNCC5)CC3)[C@H]3COC(=O)[C@H]23)OCO4)cc(OC)c1O | Dose-dependent effect | Active | 556 nM | 103 nM | 5.4 | Active | – | – | – | – | – | – | – | – | – | – | –
2 | COc1cc([C@@H]2c3cc4c(cc3[C@@H](NC(=O)CN3CCN(CCCN5CCNCC5)CC3)[C@H]3COC(=O)[C@H]23)OCO4)cc(OC)c1O | Dose-dependent effect | – | 13300 nM | 1270 nM | 10.5 | Active | Active | – | – | – | – | – | – | – | – | – | –
3 | COc1cc([C@@H]2c3cc4c(cc3[C@@H](NC(=O)CN3CCN(CCCCCCCCCCCCN5CCN(CC(=O)N[C@@H]6c7cc8c(cc7[C@@H](c7cc(OC)c(O)c(OC)c7)[C@H]7C(=O)OC[C@@H]76)OCO8)CC5)CC3)[C@H]3COC(=O)[C@H]23)OCO4)cc(OC)c1O | Dose-dependent effect | Active | 549 nM | 67 nM | 8.2 | – | – | Active | – | – | – | – | – | – | – | – | –
4 | COc1cc([C@@H]2c3cc4c(cc3[C@@H](O[C@@H]3O[C@@H]5CO[C@@H](C)O[C@H]5[C@H](O)[C@H]3O)[C@H]3COC(=O)[C@H]23)OCO4)cc(OC)c1O [ETOPOSIDE] | Dose-dependent effect | Active | 2500 nM | 163 nM | 15.4 | Active | – | Active | Active | Active | 39% | Active | – | – | – | – | –
5 | COc1cc([C@@H]2c3cc4c(cc3[C@@H](NC(=O)CN3CCN(CCCCCCCCN5CCN(CC(=O)N[C@@H]6c7cc8c(cc7[C@@H](c7cc(OC)c(O)c(OC)c7)[C@H]7C(=O)OC[C@@H]76)OCO8)CC5)CC3)[C@H]3COC(=O)[C@H]23)OCO4)cc(OC)c1O | Dose-dependent effect | Active | 115 nM | 16 nM | 7.4 | Active | – | Active | – | – | – | – | tde | Active | Active | Active | Active
6 | COc1cc([C@@H]2c3cc4c(cc3[C@@H](NC(=O)CN3CCN(CCCCCCCCCCN5CCNCC5)CC3)[C@H]3COC(=O)[C@H]23)OCO4)cc(OC)c1O | Dose-dependent effect | Active | 156 nM | 26 nM | 6 | Active | – | – | – | – | – | – | tde | Active | Active | – | Active
